Assays:
Rattus norvegicus [1] = assay: Acute toxicity in Sprague-Dawley rat assessed as motor impairment at 600 mg/kg, ip after 2 hrs; type: organism-based; design: dose 600 mg/kg, route intraperitoneal; details: in vivo
How it was run: (§1)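 Male albino Sprague Dawley rats, two per dose, given test compound i.p. as a suspension in 0.5% methyl cellulose. Behaviour was closely observed and recorded over 4 h to detect acute motor impairment. Values are scored as animals toxic over animals tested at each time point.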

Rattus norvegicus [2] = assay: Acute toxicity in Sprague-Dawley rat assessed as motor impairment at 600 mg/kg, ip after 0.5 hrs; type: organism-based; design: dose 600 mg/kg, route intraperitoneal; details: in vivo; how it was run: as §1
Rattus norvegicus [3] = assay: Acute toxicity in Sprague-Dawley rat assessed as motor impairment at 300 mg/kg, ip after 0.25 hrs; type: organism-based; design: dose 300 mg/kg, route intraperitoneal; details: in vivo; how it was run: as §1
Rattus norvegicus [4] = assay: Acute toxicity in Sprague-Dawley rat assessed as motor impairment at 300 mg/kg, ip after 0.5 hrs; type: organism-based; design: dose 300 mg/kg, route intraperitoneal; details: in vivo; how it was run: as §1
Rattus norvegicus [5] = assay: Acute toxicity in Sprague-Dawley rat assessed as motor impairment at 100 mg/kg, ip after 0.5 hrs; type: organism-based; design: dose 100 mg/kg, route intraperitoneal; details: in vivo; how it was run: as §1
Rattus norvegicus [6] = assay: Acute toxicity in Sprague-Dawley rat assessed as motor impairment at 600 mg/kg, ip after 4 hrs; type: organism-based; design: dose 600 mg/kg, route intraperitoneal; details: in vivo; how it was run: as §1
Rattus norvegicus [7] = assay: Acute toxicity in Sprague-Dawley rat assessed as motor impairment at 100 mg/kg, ip after 1 hr; type: organism-based; design: dose 100 mg/kg, route intraperitoneal; details: in vivo; how it was run: as §1
Rattus norvegicus [8] = assay: Toxicity in Sprague-Dawley rat assessed as change in body weight at 600 mg/kg, ip measured after 24 hrs of clonus of one of the fore limbs seizure stage in protected rat; type: organism-based; design: dose 600 mg/kg, route intraperitoneal; details: in vivo
How it was run: (§2)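 Male Sprague Dawley rats (150–180 g) dosed i.p. then challenged with pilocarpine; body weight change measured 24 h after first Stage III seizure, split by protected and non-protected rats, given ± S.E.M.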

Rattus norvegicus [9] = assay: Toxicity in Sprague-Dawley rat assessed as change in body weight at 600 mg/kg, ip measured after 24 hrs of clonus of one of the fore limbs seizure stage in non-protected rat; type: organism-based; design: dose 600 mg/kg, route intraperitoneal; details: in vivo; how it was run: as §2
Mus musculus [10] = assay: Neurotoxicity in albino CF-1 mouse assessed as motor impairment at 300 mg/kg, ip after 0.5 hrs by rotarod test; type: toxicity, organism-based; design: dose 300 mg/kg, route intraperitoneal; details: in vivo
How it was run: (§3)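 Minimal motor impairment in male CF-1 mice by rotorod after i.p. dosing; toxic if animal falls off rotating rod 3 times within 1 min. Screen doses 30, 100, 300 mg/kg; quantitative TD50 (95% confidence interval) determined at time of peak effect.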

Mus musculus [11] = assay: Neurotoxicity in albino CF-1 mouse assessed as motor impairment at 300 mg/kg, ip after 4 hrs by rotarod test; type: toxicity, organism-based; design: dose 300 mg/kg, route intraperitoneal; details: in vivo; how it was run: as §3
Rattus norvegicus [12] = assay: Acute toxicity in Sprague-Dawley rat assessed as motor impairment at 100 mg/kg, ip after 4 hrs; type: organism-based; design: dose 100 mg/kg, route intraperitoneal; details: in vivo; how it was run: as §1
Rattus norvegicus [13] = assay: Acute toxicity in Sprague-Dawley rat assessed as motor impairment at 100 mg/kg, ip after 2 hrs; type: organism-based; design: dose 100 mg/kg, route intraperitoneal; details: in vivo; how it was run: as §1
[14] = Octanol-phosphate buffer partition coefficient, log P of the compound at 5 mg, after 24 hrs by UV spectroscopic analysis; type: physicochemical
How it was run: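 5 mg compound added to 10 mL octanol plus 10 mL phosphate buffer in stoppered tube, mechanically shaken 24 h at room temperature, then left in separating funnel 6 h to equilibrate.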

Rattus norvegicus [15] = assay: Acute toxicity in Sprague-Dawley rat assessed as motor impairment at 600 mg/kg, ip after 0.25 hrs; type: organism-based; design: dose 600 mg/kg, route intraperitoneal; details: in vivo; how it was run: as §1
Rattus norvegicus [16] = assay: Acute toxicity in Sprague-Dawley rat assessed as motor impairment at 300 mg/kg, ip after 2 hrs; type: organism-based; design: dose 300 mg/kg, route intraperitoneal; details: in vivo; how it was run: as §1
Rattus norvegicus [17] = assay: Acute toxicity in Sprague-Dawley rat assessed as motor impairment at 300 mg/kg, ip after 1 hr; type: organism-based; design: dose 300 mg/kg, route intraperitoneal; details: in vivo; how it was run: as §1
Rattus norvegicus [18] = assay: Acute toxicity in Sprague-Dawley rat assessed as motor impairment at 100 mg/kg, ip after 0.25 hrs; type: organism-based; design: dose 100 mg/kg, route intraperitoneal; details: in vivo; how it was run: as §1
Rattus norvegicus [19] = assay: Acute toxicity in Sprague-Dawley rat assessed as motor impairment at 300 mg/kg, ip after 4 hrs; type: organism-based; design: dose 300 mg/kg, route intraperitoneal; details: in vivo; how it was run: as §1
Rattus norvegicus [20] = assay: Acute toxicity in Sprague-Dawley rat assessed as motor impairment at 600 mg/kg, ip after 1 hr; type: organism-based; design: dose 600 mg/kg, route intraperitoneal; details: in vivo; how it was run: as §1

## O=C1Nc2ccccc2/C1=N/NC(=O)c1ccncc1
Rattus norvegicus [1]
  Activity: Non-toxic
Rattus norvegicus [2]
  Activity: Non-toxic
Rattus norvegicus [3]
  Activity: Non-toxic
Rattus norvegicus [4]
  Activity: Non-toxic
Rattus norvegicus [5]
  Activity: Non-toxic
Rattus norvegicus [6]
  Activity: Non-toxic
Rattus norvegicus [7]
  Activity: Non-toxic
Rattus norvegicus [8]
  Activity: Non-toxic
Rattus norvegicus [9]
  Activity: 20 g
Mus musculus [10]
  Activity: Non-toxic
Mus musculus [11]
  Activity: Non-toxic
Rattus norvegicus [12]
  Activity: Non-toxic
Rattus norvegicus [13]
  Activity: Non-toxic
[14]
  logP at 24 h: 1.12
Rattus norvegicus [15]
  Activity: Non-toxic
Rattus norvegicus [16]
  Activity: Non-toxic
Rattus norvegicus [17]
  Activity: Non-toxic
Rattus norvegicus [18]
  Activity: Non-toxic
Rattus norvegicus [19]
  Activity: Non-toxic
Rattus norvegicus [20]
  Activity: Non-toxic
